Experimental data taken from ChEMBL document CHEMBL3046106, “Synthesis and herbicidal activity of diphenyl ether derivatives containing unsaturated carboxylates” (J Agric Food Chem, 2011).

Tests used:
Echinochloa crus-galli [1] = assay: Herbicidal activity against Echinochloa crus-galli (barnyard grass) at 120 g/hm2 postemergent application after 2 weeks; assay type: functional
How it was run: (§1)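 Seedlings grown 14 days in the greenhouse; plants uniform in size and stage were chosen. Test compound in acetone sprayed post-emergence at a carrier volume equivalent to 187 L/ha. Plants returned to the greenhouse and watered; untreated plants served as control. Each species scored visually two weeks after application on a 0–100 scale (0 no activity, 100 total control).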

Digitaria sanguinalis [2] = assay: Herbicidal activity against Digitaria sanguinalis (hairy crabgrass) at 480 g/hm2 postemergent application after 2 weeks; assay type: functional; how it was run: as §1
Abutilon theophrasti [3] = assay: Herbicidal activity against Abutilon theophrasti (velvetleaf) at 480 g/hm2 postemergent application after 2 weeks; assay type: functional; how it was run: as §1
Echinochloa crus-galli [4] = assay: Herbicidal activity against Echinochloa crus-galli (barnyard grass) at 30 g/hm2 postemergent application after 2 weeks; assay type: functional; how it was run: as §1
Abutilon theophrasti [5] = assay: Herbicidal activity against Abutilon theophrasti (velvetleaf) at 30 g/hm2 postemergent application after 2 weeks; assay type: functional; how it was run: as §1
Digitaria sanguinalis [6] = assay: Herbicidal activity against Digitaria sanguinalis (hairy crabgrass) at 30 g/hm2 postemergent application after 2 weeks; assay type: functional; how it was run: as §1
Digitaria sanguinalis [7] = assay: Herbicidal activity against Digitaria sanguinalis (hairy crabgrass) at 120 g/hm2 postemergent application after 2 weeks; assay type: functional; how it was run: as §1
Echinochloa crus-galli [8] = assay: Herbicidal activity against Echinochloa crus-galli (barnyard grass) at 480 g/hm2 postemergent application after 2 weeks; assay type: functional; how it was run: as §1
Abutilon theophrasti [9] = assay: Herbicidal activity against Abutilon theophrasti (velvetleaf) at 120 g/hm2 postemergent application after 2 weeks; assay type: functional; how it was run: as §1
Portulaca oleracea [10] = assay: Herbicidal activity against Portulaca oleracea at 40 g/hm2 postemergent application after 2 weeks; assay type: functional; how it was run: as §1
Commelina communis [11] = assay: Herbicidal activity against Commelina communis (Asiatic dayflower) at 40 g/hm2 post-emergent application after 2 weeks; assay type: functional; how it was run: as §1
Xanthium strumarium [12] = assay: Herbicidal activity against Xanthium strumarium (cocklebur) at 40 g/hm2 postemergent application after 2 weeks; assay type: functional; how it was run: as §1
Setaria glauca (foxtail) [13] = assay: Herbicidal activity against Setaria glauca at 40 g/hm2 postemergent application after 2 weeks
Xanthium strumarium [14] = assay: Herbicidal activity against Xanthium strumarium (cocklebur) at 25 g/hm2 postemergent application after 2 weeks; assay type: functional; how it was run: as §1
Abutilon theophrasti [15] = assay: Herbicidal activity against Abutilon theophrasti (velvetleaf) at 25 g/hm2 postemergent application after 2 weeks; assay type: functional; how it was run: as §1
Digitaria sanguinalis [16] = assay: Herbicidal activity against Digitaria sanguinalis (hairy crabgrass) at 40 g/hm2 postemergent application after 2 weeks; assay type: functional; how it was run: as §1
Commelina communis [17] = assay: Herbicidal activity against Commelina communis (Asiatic dayflower) at 25 g/hm2 post-emergent application after 2 weeks; assay type: functional; how it was run: as §1
Echinochloa crus-galli [18] = assay: Herbicidal activity against Echinochloa crus-galli (barnyard grass) at 40 g/hm2 postemergent application after 2 weeks; assay type: functional; how it was run: as §1
Glycine max [19] = assay: Toxicity against Glycine max (soybean) at postemergent application after 2 weeks; assay type: organism-based; conditions: in vivo, other, 336 h; how it was run: as §1
Echinochloa crus-galli [20] = assay: Herbicidal activity against Echinochloa crus-galli (barnyard grass) at 100 g/hm2 postemergent application after 2 weeks; assay type: functional; how it was run: as §1
Digitaria sanguinalis [21] = assay: Herbicidal activity against Digitaria sanguinalis (hairy crabgrass) at 25 g/hm2 postemergent application after 2 weeks; assay type: functional; how it was run: as §1
Abutilon theophrasti [22] = assay: Herbicidal activity against Abutilon theophrasti (velvetleaf) at 100 g/hm2 postemergent application after 2 weeks; assay type: functional; how it was run: as §1
Triticum aestivum [23] = assay: Toxicity against Triticum aestivum (wheat) at 25 g/hm2 postemergent application after 2 weeks; assay type: organism-based; conditions: in vivo, other, 336 h
Glycine max [24] = assay: Toxicity against Glycine max (soybean) at 100 g/hm2 postemergent application after 2 weeks; assay type: organism-based; conditions: in vivo, other, 336 h; how it was run: as §1
Glycine max [25] = assay: Toxicity against Glycine max (soybean) at 25 g/hm2 postemergent application after 2 weeks; assay type: organism-based; conditions: in vivo, other, 336 h
Abutilon theophrasti [26] = assay: Herbicidal activity against Abutilon theophrasti (velvetleaf) at postemergent application after 2 weeks; assay type: functional; how it was run: as §1
Commelina communis [27] = assay: Herbicidal activity against Commelina communis (Asiatic dayflower) at 100 g/hm2 post-emergent application after 2 weeks; assay type: functional; how it was run: as §1
Amaranthus retroflexus [28] = assay: Herbicidal activity against Amaranthus retroflexus at 40 g/hm2 postemergent application after 2 weeks; assay type: functional; how it was run: as §1
Echinochloa crus-galli [29] = assay: Herbicidal activity against Echinochloa crus-galli (barnyard grass) at 25 g/hm2 postemergent application after 2 weeks; assay type: functional; how it was run: as §1
Abutilon theophrasti [30] = assay: Herbicidal activity against Abutilon theophrasti (velvetleaf) at 40 g/hm2 postemergent application after 2 weeks; assay type: functional; how it was run: as §1
[31] = Crop selectivity index, ratio of LD10 for soybean to LD90 for velvetleaf
Digitaria sanguinalis [32] = assay: Herbicidal activity against Digitaria sanguinalis (hairy crabgrass) at 100 g/hm2 postemergent application after 2 weeks; assay type: functional; how it was run: as §1
Triticum aestivum [33] = assay: Toxicity against Triticum aestivum (wheat) at 100 g/hm2 postemergent application after 2 weeks; assay type: organism-based; conditions: in vivo, other, 336 h; how it was run: as §1
Xanthium strumarium [34] = assay: Herbicidal activity against Xanthium strumarium (cocklebur) at 100 g/hm2 postemergent application after 2 weeks; assay type: functional; how it was run: as §1
Abutilon theophrasti [35] = assay: Herbicidal activity against Abutilon theophrasti (velvetleaf) at 1000 g/hm2 postemergent application after 2 weeks; assay type: functional; how it was run: as §1
Echinochloa crus-galli [36] = assay: Herbicidal activity against Echinochloa crus-galli (barnyard grass) at 1000 g/hm2 postemergent application after 2 weeks; assay type: functional; how it was run: as §1
Digitaria sanguinalis [37] = assay: Herbicidal activity against Digitaria sanguinalis (hairy crabgrass) at 2000 g/hm2 postemergent application after 2 weeks; assay type: functional; how it was run: as §1
Echinochloa crus-galli [38] = assay: Herbicidal activity against Echinochloa crus-galli (barnyard grass) at 2000 g/hm2 postemergent application after 2 weeks; assay type: functional; how it was run: as §1
Digitaria sanguinalis [39] = assay: Herbicidal activity against Digitaria sanguinalis (hairy crabgrass) at 1000 g/hm2 postemergent application after 2 weeks; assay type: functional; how it was run: as §1
Abutilon theophrasti [40] = assay: Herbicidal activity against Abutilon theophrasti (velvetleaf) at 2000 g/hm2 postemergent application after 2 weeks; assay type: functional; how it was run: as §1
Triticum aestivum [41] = assay: Toxicity against Triticum aestivum (wheat) at 400 g/hm2 postemergent application after 2 weeks; assay type: organism-based; conditions: in vivo, other, 336 h
How it was run: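 Greenhouse post-emergence test: plants grown 14 days, then chosen for uniform size and stage. Compound dissolved in acetone and sprayed at a carrier volume equivalent to 187 L per hectare, over […]. Untreated plants served as control. Plants were rated two weeks after application on a 0–100 scale (0 no activity, 100 total control).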

Echinochloa crus-galli [42] = assay: Herbicidal activity against Echinochloa crus-galli (barnyard grass) at 400 g/hm2 postemergent application after 2 weeks; assay type: functional; how it was run: as §1
Setaria glauca (foxtail) [43] = assay: Herbicidal activity against Setaria glauca at 400 g/hm2 postemergent application after 2 weeks
Echinochloa crus-galli [44] = assay: Herbicidal activity against Echinochloa crus-galli (barnyard grass) at 200 g/hm2 postemergent application after 2 weeks; assay type: functional; how it was run: as §1
Abutilon theophrasti [45] = assay: Herbicidal activity against Abutilon theophrasti (velvetleaf) at 200 g/hm2 postemergent application after 2 weeks; assay type: functional; how it was run: as §1
Abutilon theophrasti [46] = assay: Herbicidal activity against Abutilon theophrasti (velvetleaf) at 400 g/hm2 postemergent application after 2 weeks; assay type: functional; how it was run: as §1
Commelina communis [47] = assay: Herbicidal activity against Commelina communis (Asiatic dayflower) at 400 g/hm2 post-emergent application after 2 weeks; assay type: functional; how it was run: as §1
Xanthium strumarium [48] = assay: Herbicidal activity against Xanthium strumarium (cocklebur) at 400 g/hm2 postemergent application after 2 weeks; assay type: functional; how it was run: as §1
Amaranthus retroflexus [49] = assay: Herbicidal activity against Amaranthus retroflexus at 400 g/hm2 postemergent application after 2 weeks; assay type: functional; how it was run: as §1
Glycine max [50] = assay: Toxicity against Glycine max (soybean) at 400 g/hm2 postemergent application after 2 weeks; assay type: organism-based; conditions: in vivo, other, 336 h; how it was run: as §1
Portulaca oleracea [51] = assay: Herbicidal activity against Portulaca oleracea at 400 g/hm2 postemergent application after 2 weeks; assay type: functional; how it was run: as §1
Digitaria sanguinalis [52] = assay: Herbicidal activity against Digitaria sanguinalis (hairy crabgrass) at 200 g/hm2 postemergent application after 2 weeks; assay type: functional; how it was run: as §1
Digitaria sanguinalis [53] = assay: Herbicidal activity against Digitaria sanguinalis (hairy crabgrass) at 400 g/hm2 postemergent application after 2 weeks; assay type: functional; how it was run: as §1

Row | Structure (SMILES) | Activity (Echinochloa crus-galli [1]) [%] | Activity (Digitaria sanguinalis [2]) [%] | Activity (Abutilon theophrasti [3]) [%] | Activity (Echinochloa crus-galli [4]) [%] | Activity (Abutilon theophrasti [5]) [%] | Activity (Digitaria sanguinalis [6]) [%] | Activity (Digitaria sanguinalis [7]) [%] | Activity (Echinochloa crus-galli [8]) [%] | Activity (Abutilon theophrasti [9]) [%] | Activity (Digitaria sanguinalis [16]) [%] | Activity (Echinochloa crus-galli [18]) [%] | LD10 (Glycine max [19]) [g/hm2] | Activity (Echinochloa crus-galli [20]) [%] | Activity (Abutilon theophrasti [22]) [%] | Activity (Glycine max [24]) [%] | LD90 (Abutilon theophrasti [26]) [g/hm2] | Activity (Commelina communis [27]) [%] | Activity (Abutilon theophrasti [30]) [%] | Selectivity Index [31] | Activity (Digitaria sanguinalis [32]) [%] | other results
1 | COC(=O)/C=C/COC(=O)c1cc(Oc2ccc(C(F)(F)F)cc2Cl)ccc1[N+](=O)[O-] | 60 | 90 | 100 | 10 | 30 | 20 | 80 | 80 | 95 |  |  |  |  |  |  |  |  |  |  |  | 
2 | CC(C)OC(=O)/C=C/COC(=O)c1cc(Oc2ccc(C(F)(F)F)cc2Cl)ccc1[N+](=O)[O-] | 60 | 90 | 100 | 30 | 80 | 80 | 85 | 80 | 95 |  |  |  |  |  |  |  |  |  |  |  | 
3 | CCOC(=O)/C=C/COC(=O)c1cc(Oc2ccc(C(F)(F)F)cc2Cl)ccc1[N+](=O)[O-] | 50 | 90 | 100 | 40 | 95 | 60 | 80 | 70 | 99 | 70 | <70 | 63 | 55 | 100 | 10 | 19.4 | 95 | 95 | 3.2 | 60 | Activity (Portulaca oleracea [10]): 95%; Activity (Commelina communis [11]): <70%; Activity (Xanthium strumarium [12]): 70%; Activity (Setaria glauca (foxtail) [13]): <70%; Activity (Xanthium strumarium [14]): 40%; Activity (Abutilon theophrasti [15]): 65%; Activity (Commelina communis [17]): 35%; Activity (Digitaria sanguinalis [21]): 5%; Activity (Triticum aestivum [23]): 10%; Activity (Glycine max [25]): 5%; Activity (Amaranthus retroflexus [28]): 95%; Activity (Echinochloa crus-galli [29]): 0%; Activity (Triticum aestivum [33]): 25%; Activity (Xanthium strumarium [34]): 98%
4 | C=CCOC(=O)/C=C/COC(=O)c1cc(Oc2ccc(C(F)(F)F)cc2Cl)ccc1[N+](=O)[O-] |  |  |  |  |  |  |  |  |  |  |  |  |  |  |  |  |  |  |  |  | Activity (Abutilon theophrasti [35]): 80%; Activity (Echinochloa crus-galli [36]): 30%; Activity (Digitaria sanguinalis [37]): 55%; Activity (Echinochloa crus-galli [38]): 60%; Activity (Digitaria sanguinalis [39]): 25%; Activity (Abutilon theophrasti [40]): 100%
5 | O=C(O)c1cc(Oc2ccc(C(F)(F)F)cc2Cl)ccc1[N+](=O)[O-] [ACIFLUORFEN] |  |  |  |  |  |  |  |  |  | 0 | 20 | 461.8 | 25 | 85 | 5 | 137.4 | 60 | 50 | 3.4 | 10 | Activity (Triticum aestivum [41]): 15%; Activity (Echinochloa crus-galli [42]): <70%; Activity (Setaria glauca (foxtail) [43]): <70%; Activity (Echinochloa crus-galli [44]): 50%; Activity (Abutilon theophrasti [35]): 100%; Activity (Abutilon theophrasti [45]): 95%; Activity (Abutilon theophrasti [46]): 70%; Activity (Echinochloa crus-galli [36]): 90%; Activity (Commelina communis [47]): <70%; Activity (Digitaria sanguinalis [39]): 10%; Activity (Xanthium strumarium [48]): <70%; Activity (Amaranthus retroflexus [49]): 95%; Activity (Glycine max [50]): 10%; Activity (Portulaca oleracea [51]): 95%; Activity (Digitaria sanguinalis [52]): 0%; Activity (Triticum aestivum [33]): 0%; Activity (Xanthium strumarium [34]): 80%; Activity (Digitaria sanguinalis [53]): 70%
